Measurements taken from ChEMBL document CHEMBL5247599, “New β-arylchalcogeno amines with procognitive properties targeting Carbonic Anhydrases and Monoamine Oxidases” (Eur J Med Chem, 2022).
The source made the active and inactive calls. No cut-off for these calls is given here.

Legend:
[1] = molecular target: Carbonic anhydrase 2 (Homo sapiens) (UniProt P00918); experiment: Binding affinity to human CA2 by phenol red dye based stopped flow CO2 hydration assay
Procedure, shortened: (§1)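 Purified recombinant human CA isoforms. CA-catalysed CO2 hydration was followed by stopped-flow with phenol red at 557 nm, taking initial rates over 10–100 s from at least six traces of the first 5–10% of reaction. Uncatalysed rates were subtracted. Activator stocks were 0.1 mM in deionised water, diluted down to 0.1 nM in assay buffer. K_A came from non-linear least-squares Michaelis–Menten fitting.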

[2] = molecular target: Carbonic anhydrase 3 (Homo sapiens) (UniProt P07451); experiment: Binding affinity to human CA3 by phenol red dye based stopped flow CO2 hydration assay; details: filed as activator; procedure, shortened: as §1
Chain of Carbonic anhydrase 3 (Homo sapiens) (P07451 whole entry): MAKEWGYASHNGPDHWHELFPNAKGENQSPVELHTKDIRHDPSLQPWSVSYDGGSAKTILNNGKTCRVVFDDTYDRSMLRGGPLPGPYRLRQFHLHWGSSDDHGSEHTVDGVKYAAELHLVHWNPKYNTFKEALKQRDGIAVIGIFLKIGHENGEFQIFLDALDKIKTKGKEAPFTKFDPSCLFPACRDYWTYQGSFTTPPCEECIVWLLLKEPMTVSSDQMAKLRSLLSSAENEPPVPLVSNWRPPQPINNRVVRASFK

[3] = molecular target: Carbonic anhydrase 4 (Homo sapiens) (UniProt P22748); experiment: Binding affinity to human CA4 by phenol red dye based stopped flow CO2 hydration assay; details: filed as activator; procedure, shortened: as §1
Chain of Carbonic anhydrase 4 (Homo sapiens) (P22748 whole entry): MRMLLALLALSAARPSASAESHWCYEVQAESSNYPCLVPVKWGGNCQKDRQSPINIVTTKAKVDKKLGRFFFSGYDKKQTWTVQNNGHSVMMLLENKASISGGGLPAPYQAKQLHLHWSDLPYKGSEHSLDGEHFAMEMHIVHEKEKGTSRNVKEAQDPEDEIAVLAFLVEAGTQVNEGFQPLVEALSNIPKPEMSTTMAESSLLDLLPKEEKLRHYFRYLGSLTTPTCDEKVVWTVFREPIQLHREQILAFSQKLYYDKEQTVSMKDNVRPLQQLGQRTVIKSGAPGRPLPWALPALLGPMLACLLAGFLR

[4] = molecular target: Carbonic anhydrase 5A, mitochondrial (Homo sapiens) (UniProt P35218); experiment: Binding affinity to human CA5a by phenol red dye based stopped flow CO2 hydration assay; details: filed as activator; procedure, shortened: as §1
Chain of Carbonic anhydrase 5A, mitochondrial (Homo sapiens) (P35218 whole entry): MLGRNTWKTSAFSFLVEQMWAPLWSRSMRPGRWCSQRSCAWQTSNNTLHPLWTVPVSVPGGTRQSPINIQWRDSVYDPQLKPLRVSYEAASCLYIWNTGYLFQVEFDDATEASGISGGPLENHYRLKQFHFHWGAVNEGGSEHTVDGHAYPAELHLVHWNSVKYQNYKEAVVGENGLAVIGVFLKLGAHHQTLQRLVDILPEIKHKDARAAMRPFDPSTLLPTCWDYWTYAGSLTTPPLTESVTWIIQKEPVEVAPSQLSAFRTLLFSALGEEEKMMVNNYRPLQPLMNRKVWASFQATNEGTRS

[5] = molecular target: Carbonic anhydrase 5B, mitochondrial (Homo sapiens) (UniProt Q9Y2D0); experiment: Binding affinity to human CA5b by phenol red dye based stopped flow CO2 hydration assay; details: filed as activator; procedure, shortened: as §1
Chain of Carbonic anhydrase 5B, mitochondrial (Homo sapiens) (Q9Y2D0 whole entry): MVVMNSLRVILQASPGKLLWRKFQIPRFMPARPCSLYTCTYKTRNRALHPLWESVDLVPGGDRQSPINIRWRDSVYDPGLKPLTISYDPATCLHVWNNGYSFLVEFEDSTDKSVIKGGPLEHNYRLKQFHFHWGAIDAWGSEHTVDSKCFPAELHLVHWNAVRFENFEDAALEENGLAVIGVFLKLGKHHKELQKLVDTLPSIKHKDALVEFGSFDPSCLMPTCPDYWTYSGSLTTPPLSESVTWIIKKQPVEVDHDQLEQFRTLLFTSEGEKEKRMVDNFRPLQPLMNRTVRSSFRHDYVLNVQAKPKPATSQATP

[6] = molecular target: Carbonic anhydrase 6 (Homo sapiens) (UniProt P23280); experiment: Binding affinity to human CA6 by phenol red dye based stopped flow CO2 hydration assay; details: filed as activator; procedure, shortened: as §1
Chain of Carbonic anhydrase 6 (Homo sapiens) (P23280 whole entry): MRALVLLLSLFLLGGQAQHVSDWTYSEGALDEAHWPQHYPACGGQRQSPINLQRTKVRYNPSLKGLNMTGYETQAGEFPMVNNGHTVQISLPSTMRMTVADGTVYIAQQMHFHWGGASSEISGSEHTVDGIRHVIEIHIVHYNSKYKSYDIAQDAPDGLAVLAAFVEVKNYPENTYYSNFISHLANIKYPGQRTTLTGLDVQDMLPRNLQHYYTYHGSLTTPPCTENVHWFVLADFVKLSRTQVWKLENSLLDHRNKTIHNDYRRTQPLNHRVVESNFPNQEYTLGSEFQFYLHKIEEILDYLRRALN

[7] = molecular target: Carbonic anhydrase 7 (Homo sapiens) (UniProt P43166); experiment: Binding affinity to human CA7 by phenol red dye based stopped flow CO2 hydration assay; details: filed as activator; procedure, shortened: as §1
Chain of Carbonic anhydrase 7 (Homo sapiens) (P43166 whole entry): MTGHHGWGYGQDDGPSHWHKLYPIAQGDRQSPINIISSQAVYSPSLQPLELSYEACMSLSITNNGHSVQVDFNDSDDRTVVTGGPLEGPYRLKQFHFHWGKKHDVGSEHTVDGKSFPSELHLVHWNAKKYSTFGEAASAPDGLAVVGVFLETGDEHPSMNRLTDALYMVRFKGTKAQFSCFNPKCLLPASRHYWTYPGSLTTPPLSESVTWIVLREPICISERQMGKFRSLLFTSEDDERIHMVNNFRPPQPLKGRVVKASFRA

[8] = molecular target: Carbonic anhydrase 9 (Homo sapiens) (UniProt Q16790); experiment: Binding affinity to human CA9 by phenol red dye based stopped flow CO2 hydration assay; details: filed as activator; procedure, shortened: as §1
[9] = molecular target: Carbonic anhydrase 13 (Homo sapiens) (UniProt Q8N1Q1); experiment: Binding affinity to human CA13 by phenol red dye based stopped flow CO2 hydration assay; details: filed as activator; procedure, shortened: as §1
Chain of Carbonic anhydrase 13 (Homo sapiens) (Q8N1Q1 whole entry, looked up): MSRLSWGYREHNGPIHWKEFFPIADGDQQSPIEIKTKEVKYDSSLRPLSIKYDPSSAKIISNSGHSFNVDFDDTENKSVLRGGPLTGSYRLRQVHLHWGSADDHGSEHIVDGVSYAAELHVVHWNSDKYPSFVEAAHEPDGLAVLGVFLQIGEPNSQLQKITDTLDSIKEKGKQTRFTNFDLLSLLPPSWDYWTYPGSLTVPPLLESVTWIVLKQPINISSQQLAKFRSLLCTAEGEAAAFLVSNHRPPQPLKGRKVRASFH

[10] = molecular target: Carbonic anhydrase 14 (Homo sapiens) (UniProt Q9ULX7); experiment: Binding affinity to human CA14 by phenol red dye based stopped flow CO2 hydration assay; details: filed as activator; procedure, shortened: as §1
Chain of Carbonic anhydrase 14 (Homo sapiens) (Q9ULX7 whole entry): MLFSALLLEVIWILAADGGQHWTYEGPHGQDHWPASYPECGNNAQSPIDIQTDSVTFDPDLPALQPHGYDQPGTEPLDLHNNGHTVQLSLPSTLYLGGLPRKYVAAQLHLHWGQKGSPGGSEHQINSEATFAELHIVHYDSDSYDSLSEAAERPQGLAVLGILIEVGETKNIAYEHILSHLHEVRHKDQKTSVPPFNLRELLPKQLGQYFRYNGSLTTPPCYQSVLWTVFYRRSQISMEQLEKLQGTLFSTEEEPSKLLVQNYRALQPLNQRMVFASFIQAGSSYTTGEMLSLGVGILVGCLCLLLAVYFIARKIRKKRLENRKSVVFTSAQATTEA

[11] = molecular target: T1, Amine oxidase [flavin-containing] A (Homo sapiens, UniProt P21397); experiment: Inhibition of human recombinant MAO-A assessed as inhibition of 4-hydroxyquinoline formation using kynuramine as substrate by fluorescence spectrophotometry analysis
T1 sequence (P21397 whole entry): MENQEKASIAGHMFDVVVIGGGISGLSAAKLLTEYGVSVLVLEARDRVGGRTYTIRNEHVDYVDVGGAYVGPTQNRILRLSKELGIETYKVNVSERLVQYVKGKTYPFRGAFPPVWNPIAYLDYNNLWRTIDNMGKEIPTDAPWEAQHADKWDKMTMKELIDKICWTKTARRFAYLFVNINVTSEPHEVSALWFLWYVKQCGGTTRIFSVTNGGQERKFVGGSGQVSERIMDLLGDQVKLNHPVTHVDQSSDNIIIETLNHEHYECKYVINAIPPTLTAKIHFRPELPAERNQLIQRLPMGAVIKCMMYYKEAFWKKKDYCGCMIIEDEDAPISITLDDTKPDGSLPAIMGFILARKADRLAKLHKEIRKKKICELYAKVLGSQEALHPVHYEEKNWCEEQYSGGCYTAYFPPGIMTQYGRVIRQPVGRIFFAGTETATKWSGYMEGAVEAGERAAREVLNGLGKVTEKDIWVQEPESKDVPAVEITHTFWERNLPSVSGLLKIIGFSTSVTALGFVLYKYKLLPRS
Procedure, shortened: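 Recombinant human MAO-A with kynuramine as substrate. The 4-hydroxyquinoline product was quantified by fluorescence spectrophotometry, and IC50 values were determined.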

Mus musculus [12] = experiment: Pro-cognitive activity in C57Bl6 mouse assessed as attenuation of long-term memory deficit by measuring increase in exploration time for novel object at 25 nmol/uL, icv measured after 24 hrs by novel object recognition test; format: functional, organism-based
Procedure, shortened: (§2)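 Novel object recognition in adult male C57Bl6 mice. Habituation was 10 min in an empty arena. Twenty-four hours later, mice explored two identical objects for 5 min, then received an immediate 5 µL lateral-ventricle infusion at 1 µL/min. A 5-min retention test with one familiar and one novel object followed 24 h later. Scores were % exploration time and DI = (tN−tF)/(tN+tF).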

Mus musculus [13] = experiment: Pro-cognitive activity in C57Bl6 mouse assessed as attenuation of long-term memory deficit by measuring increase in exploration time for novel object by measuring discrimination index at 50 nmol/uL, icv measured after 24 hrs by novel object recognition test; format: functional; procedure, shortened: as §2
Mus musculus [14] = experiment: Pro-cognitive activity in C57Bl6 mouse assessed as attenuation of long-term memory deficit by measuring increase in exploration time for novel juvenile at 50 nmol/uL, icv measured after 48 hrs by novel object recognition test; format: functional, organism-based
Procedure, shortened: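 Male adult C57Bl6 mice (8–9 weeks), lateral-ventricle cannula implanted 7 days earlier. Social recognition: 10-min habituation to arena with two empty cups; 24 h later 10-min acquisition with an unfamiliar juvenile (3–4 weeks) under one wire cup. Immediately after, 5 µL i.c.v. infusion at 1 µL/min. Retention at 48 h with familiar and novel juvenile; percentage time exploring each cup (snout-to-cup contact).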

Mus musculus [15] = experiment: Pro-cognitive activity in C57Bl6 mouse assessed as attenuation of long-term memory deficit by measuring increase in exploration time for novel juvenile by measuring discrimination index at 25 nmol/uL, icv measured after 48 hrs by novel object recognition test; format: functional
Procedure, shortened: (§3)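 Social recognition in adult male C57Bl6 mice with intracerebroventricular cannulae. Habituation was 10 min with two empty cups. Twenty-four hours later, a novel 3–4-week-old juvenile was placed under one cup for 10 min of exploration, followed immediately by a 5 µL infusion at 1 µL/min. Retention 48 h later offered familiar versus novel juvenile, scoring snout-to-cup contact. DI = (tN−tF)/(tN+tF).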

Mus musculus [16] = experiment: Pro-cognitive activity in C57Bl6 mouse assessed as attenuation of long-term memory deficit by measuring increase in exploration time for novel juvenile by measuring discrimination index at 50 nmol/uL, icv measured after 48 hrs by novel object recognition test; format: functional; procedure, shortened: as §3
[17] = Toxicity in C57Bl6 mouse assessed as reduction in distance travel at 50 nmol/uL administered directly into lateral ventricle by open field test; details: in vivo, icv_or_intrathecal
Procedure, shortened: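 Cannulated adult male C57Bl6 mice were placed in a 60×70 cm open-field arena 30 min after a 5 µL lateral-ventricle infusion. Total distance travelled over a 5-min session was recorded by overhead video tracking.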

[18] = Toxicity in overnight fasted C57Bl6 mouse assessed as reduction in food intake at 50 nmol/uL administered directly into lateral ventricle measured for 2 hrs; details: in vivo, icv_or_intrathecal
Procedure, shortened: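 Overnight-fasted male C57Bl6 mice received a lateral-ventricle infusion. Food was presented 30 min later, and intake was recorded at 0.5 h intervals over 2 h as cumulative consumption corrected for body weight; n = 8–9 per group.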

Mus musculus [19] = experiment: Pro-cognitive activity in C57Bl6 mouse assessed as attenuation of long-term memory deficit by measuring increase in exploration time for novel object by measuring discrimination index at 25 nmol/uL, icv measured after 24 hrs by novel object recognition test

Ka [1]: > 100 µM
Ka [2]: 26.8 µM
Ka [3]: 7.1 µM
Ka [4]: 12.4 µM
Ka [5]: 18.7 µM
Ka [6]: 70.9 µM
Ka [7]: 23.4 µM
Ka [8]: 74.8 µM
Ka [9]: 82.4 µM
Ka [10]: 9.8 µM
IC50 [11]: 4.72 µM
SMILES: CC(N)CSc1ccccc1 (centres undefined)
Activity (Mus musculus [12]): inactive
Activity_index (Mus musculus [13]): 0.185
Activity (Mus musculus [14]): Active
Activity_index (Mus musculus [15]): 0.038
Activity_index (Mus musculus [16]): 0.138
Activity [17]: Non-Toxic
Activity [18]: Non-Toxic
Activity_index (Mus musculus [19]): 0.111
